Test results as given in ChEMBL document CHEMBL1150797 (Antimicrob Agents Chemother, 2007).

Legend:
[1] = Apparent clearance in tuberculosis patient at 450 mg, po; type: ADME, organism-based; settings: human, in vivo
[2] = Apparent volume of distribution in tuberculosis patient at 450 mg, po; type: ADME, organism-based; settings: human, in vivo, read-out: Vc/F
[3] = Apparent volume of distribution in tuberculosis patient at 600 mg, po; type: ADME, organism-based; settings: human, in vivo, read-out: Vc/F
[4] = Cmax in human tuberculosis patient at 600 mg, po; settings: in vivo
[5] = Apparent clearance in tuberculosis patient at 600 mg, po; type: ADME, organism-based; settings: human, in vivo
[6] = system: Homo sapiens; experiment: Tmax in tuberculosis patient at 600 mg, po; type: ADME, organism-based; settings: in vivo
[7] = Tmax in tuberculosis patient at 450 mg, po; type: ADME, organism-based; settings: human, in vivo
[8] = system: Homo sapiens; experiment: Tmax in tuberculosis patient assessed as desacetylrifampin level at 450 mg, po; type: ADME, organism-based; settings: in vivo
[9] = system: Homo sapiens; experiment: Tmax in tuberculosis patient assessed as desacetylrifampin level at 600 mg, po; type: ADME, organism-based; settings: in vivo
[10] = clinical; settings: human, plasma, po, 450 mg
[11] = clinical; settings: human, plasma, po, 600 mg
[12] = AUC (0 to 24 hrs) in tuberculosis patient at 750 mg, po coadministered with 600 mg, po rifampin; type: ADME, organism-based; parameters: time < 24 hr, dose 750 mg, route oral; settings: human, plasma
How it was run: (§1)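 Plasma was sampled predose and at 1–12 h (nine points). Assay: spiked with internal standard, chloroform extraction, derivatization, HPLC-UV at 215 nm, LLOQ 0.05 mg/liter. Noncompartmental analysis: Cmax and Tmax observed, t1/2 = 0.693/β, AUC0-24 by linear-log trapezoid.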

[13] = AUC (0 to 24 hrs) in tuberculosis patient at 750 mg, po coadministered with 450 mg, po rifampin; type: ADME, organism-based; parameters: dose 750 mg, time < 24 hr, route oral; settings: human, plasma; how it was run: as §1
[14] = system: Homo sapiens; experiment: Cmax in tuberculosis patient at 750 mg, po coadministered with 600 mg, po rifampin; type: ADME, organism-based; parameters: dose 750 mg, route oral; settings: in vivo; how it was run: as §1
[15] = system: Homo sapiens; experiment: Cmax in tuberculosis patient at 750 mg, po coadministered with 450 mg, po rifampin; type: ADME, organism-based; parameters: dose 750 mg, route oral; settings: in vivo; how it was run: as §1
[16] = Tmax in tuberculosis patient at 750 mg, po coadministered with 600 mg, po rifampin; type: ADME, organism-based; settings: human, in vivo; how it was run: as §1
[17] = Tmax in tuberculosis patient at 750 mg, po coadministered with 450 mg, po rifampin; type: ADME, organism-based; settings: human, in vivo; how it was run: as §1
[18] = Half life in tuberculosis patient at 750 mg, po coadministered with 600 mg, po rifampin; type: ADME, organism-based; settings: human, in vivo; how it was run: as §1
[19] = Half life in tuberculosis patient at 750 mg, po coadministered with 450 mg, po rifampin; type: ADME, organism-based; settings: human, in vivo; how it was run: as §1
[20] = AUC (0 to 24 hrs) in tuberculosis patient at 1500 mg, po coadministered with 600 mg, po rifampin; type: ADME, organism-based; parameters: dose 1500 mg, time < 24 hr, route oral; settings: human, plasma
How it was run: (§2)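 Venous plasma was drawn predose and at 1, 1.5, 2, 2.5, 3, 4, 6 and 12 h. Assay: solid-phase extraction, HPLC-UV at 266 nm, LLOQ 0.1 mg/liter. Cmax and Tmax were observed values; noncompartmental analysis gave t1/2 as 0.693/β and AUC0-24 by linear-log trapezoid with C24 extrapolated.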

[21] = AUC (0 to 24 hrs) in tuberculosis patient at 1500 mg, po coadministered with 450 mg, po rifampin; type: ADME, organism-based; parameters: time < 24 hr, dose 1500 mg, route oral; settings: human, plasma; how it was run: as §2
[22] = Cmax in tuberculosis patient at 1500 mg, po coadministered with 600 mg, po rifampin; type: ADME, organism-based; parameters: dose 1500 mg, route oral; settings: human, in vivo; how it was run: as §2
[23] = Cmax in tuberculosis patient at 1500 mg, po coadministered with 450 mg, po rifampin; type: ADME, organism-based; parameters: dose 1500 mg, route oral; settings: human, in vivo; how it was run: as §2
[24] = Tmax in tuberculosis patient at 1500 mg, po coadministered with 600 mg, po rifampin; type: ADME, organism-based; settings: human, in vivo; how it was run: as §2
[25] = Tmax in tuberculosis patient at 1500 mg, po coadministered with 450 mg, po rifampin; type: ADME, organism-based; settings: human, in vivo; how it was run: as §2
[26] = Half life in tuberculosis patient at 1500 mg, po coadministered with 600 mg, po rifampin; type: ADME, organism-based; settings: human, in vivo; how it was run: as §2
[27] = Half life in tuberculosis patient at 1500 mg, po coadministered with 450 mg, po rifampin; type: ADME, organism-based; settings: human, in vivo; how it was run: as §2

Which CL/F [1] does the source give for `CO[C@H]1/C=C/O[C@@]2(C)Oc3c(C)c(O)c4c(O)c(c(/C=N/N5CCN(C)CC5)c(O)c4c3C2=O)NC(=O)/C(C)=C\C=C\[C@H](C)[C@H](O)[C@@H](C)[C@@H](O)[C@@H](C)[C@H](OC(C)=O)[C@@H]1C` [RIFAMPIN] here?
The CL/F was 153 mL/min.

What about the Vd/F [2] of the same compound?
Its Vd/F is 25.3 L.

What about the Vd/F [3] of the same compound?
The Vd/F was 23.3 L.

What about the Cmax [4] of the same compound?
Its Cmax is 15.6 µg/mL.

What about the CL/F [5] of the same compound?
Its CL/F is 125 mL/min.

And the Tmax [6]?
Its Tmax is 1 h.

What about the Tmax [7] of the same compound?
Its Tmax is 2 h.

And the Tmax [8]?
Its Tmax is 4 h.

And the Tmax [9]?
Its Tmax is 4 h.

And the AUC(0-t) at 24 h [10]?
Its AUC(0-t) at 24 h is 48.5 µg·h/mL.

What about the AUC(0-t) at 24 h [11] of the same compound?
Its AUC(0-t) at 24 h is 79.7 µg·h/mL.

For `CC[C@@H](CO)NCCN[C@@H](CC)CO` [ETHAMBUTOL], which AUC(0-t) at 24 h [12] is on record?
The AUC(0-t) at 24 h was 14.7 µg·h/mL.

And the AUC(0-t) at 24 h [13]?
Its AUC(0-t) at 24 h is 14.4 µg·h/mL.

What about the Cmax [14] of the same compound?
The Cmax was 2.3 h.

What about the Cmax [15] of the same compound?
Its Cmax is 2.4 h.

What about the Tmax [16] of the same compound?
Its Tmax is 2.5 h.

And the Tmax [17]?
Its Tmax is 2.5 h.

And the half-life [18]?
Its half-life is 4.6 h.

And the half-life [19]?
The half-life was 4.2 h.

Which AUC(0-t) at 24 h [20] does the source give for `NC(=O)c1cnccn1` [PYRAZINAMIDE] here?
Its AUC(0-t) at 24 h is 514 µg·h/mL.

And the AUC(0-t) at 24 h [21]?
Its AUC(0-t) at 24 h is 473 µg·h/mL.

And the Cmax [22]?
Its Cmax is 46 µg/mL.

What about the Cmax [23] of the same compound?
The Cmax was 43.8 µg/mL.

What about the Tmax [24] of the same compound?
Its Tmax is 2.5 h.

What about the Tmax [25] of the same compound?
The Tmax was 2.75 h.

What about the half-life [26] of the same compound?
Its half-life is 6.9 h.

And the half-life [27]?
Its half-life is 6.6 h.
